Measurements: ChEMBL document CHEMBL2169767 (J Med Chem, 2012)
Where a SMILES comes first, the peptide text is derived from it. [ ]: non-standard residue; d: D form. d1Nal = N[C@H](Cc1cccc2ccccc12)C(=O)O; Phg = N[C@H](C(=O)O)c1ccccc1

Columns and labels:
[1] = target: T1, Growth hormone secretagogue receptor type 1 (Homo sapiens, UniProt Q92847); assay: Activation of human ghrelin receptor expressed in COS 7 cells using [2-3H]myo-inositol by inositol triphosphate turnover assay; format: functional, cell-based
Summary of the method: (§1)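 Stimulated with seven to nine peptide concentrations, stopped by aspirating medium. Lysate supernatant purified on anion-exchange resin. Emax = difference between constitutive activity and activity at maximal peptide effect; EC50 = half-maximal concentration.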

[2] = target: T1, Growth hormone secretagogue receptor type 1; assay: Displacement of [125I]-His-ghrelin from human ghrelin receptor expressed in COS7 cells incubated for 75 mins by scintillation counting based assay; format: cell-based, COS-7
[3] = target: T1, Growth hormone secretagogue receptor type 1; assay: Ratio of EC50 of ghrelin to EC50 of compound at human ghrelin receptor expressed in COS 7 cells using [2-3H]myo-inositol by inositol triphosphate turnover assay; format: functional, cell-based
Rattus norvegicus [4] = assay: Toxicity in rat assessed as decrease in water consumption at 1 nmol, icv measured over 120 mins; format: organism-based; details: in vivo, icv_or_intrathecal, 2 h
Rattus norvegicus [5] = assay: Toxicity in rat assessed as decrease in activity at 1 nmol, icv measured over 120 mins; format: organism-based; details: in vivo, icv_or_intrathecal, 2 h
[6] = target: T1, Growth hormone secretagogue receptor type 1; assay: Agonist activity at human ghrelin receptor expressed in COS 7 cells using [2-3H]myo-inositol by inositol triphosphate turnover assay relative to untreated control; format: functional, cell-based; summary of the method: as §1
[7] = target: Growth hormone secretagogue receptor type 1 (Homo sapiens, UniProt Q92847, S123A); assay: Agonist activity at FLAG-tagged human ghrelin receptor Ser123:Ala mutant expressed in COS 7 cells using [2-3H]myo-inositol by inositol triphosphate turnover assay; format: functional, cell-based
Summary of the method: (§2)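 COS7 cells transiently or stably (hygromycin B 0.4 mg/mL) transfected with receptor; transient cells exposed 14 h to receptor DNA with metafectene. Day after transfection/seeding, labelled with [2-3H]myo-inositol (2 μCi/mL), then stimulated with seven to nine peptide concentrations; stopped by aspirating medium, lysate supernatant purified on anion-exchange resin. EC50 = half-maximal effect; Emax = difference between constitutive activity and maximal-effect activity.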

[8] = target: T1, Growth hormone secretagogue receptor type 1; assay: Agonist activity at FLAG-tagged human ghrelin receptor expressed in COS 7 cells using [2-3H]myo-inositol by inositol triphosphate turnover assay; format: functional, cell-based; summary of the method: as §2
[9] = target: Growth hormone secretagogue receptor type 1 (Homo sapiens, UniProt Q92847, F119S); assay: Agonist activity at FLAG-tagged human ghrelin receptor Phe119:Ser mutant expressed in COS 7 cells using [2-3H]myo-inositol by inositol triphosphate turnover assay; format: functional, cell-based
Sequence of Growth hormone secretagogue receptor type 1 (Homo sapiens, UniProt Q92847, F119S) (Q92847 whole entry F119S): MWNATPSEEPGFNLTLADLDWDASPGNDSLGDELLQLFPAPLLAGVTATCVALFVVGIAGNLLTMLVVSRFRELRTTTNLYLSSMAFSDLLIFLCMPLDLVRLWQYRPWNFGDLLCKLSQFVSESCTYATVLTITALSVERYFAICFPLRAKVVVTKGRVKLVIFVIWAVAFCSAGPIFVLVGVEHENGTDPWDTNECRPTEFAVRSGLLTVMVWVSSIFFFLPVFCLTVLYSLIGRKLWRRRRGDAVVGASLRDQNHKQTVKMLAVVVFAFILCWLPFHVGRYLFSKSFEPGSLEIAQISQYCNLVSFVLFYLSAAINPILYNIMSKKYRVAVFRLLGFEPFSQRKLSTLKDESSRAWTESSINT

T1 sequence (Q92847 whole entry): as the sequence (Q92847 whole entry F119S) above, with S119F counted along it
Sequence of Growth hormone secretagogue receptor type 1 (Homo sapiens, UniProt Q92847, S123A) (Q92847 whole entry S123A): as the sequence (Q92847 whole entry F119S) above, with S119F, S123A counted along it

Compound	EC50 [1]	IC50 [2]	Ratio EC50 [3]	further results
CC(C)C[C@H](NC(=O)[C@H](CC(C)C)NC(=O)[C@H](NC(=O)[C@H](Cc1ccccc1)NC(=O)[C@@H](Cc1c[nH]c2ccccc12)NC(=O)[C@@H](N)CCCCN)C(c1ccccc1)c1ccccc1)C(N)=O	> 1000 nM	≥ 1000 nM	> 700	
CC(C)C[C@H](NC(=O)[C@H](CC(C)C)NC(=O)[C@@H](Cc1c[nH]c2ccccc12)NC(=O)[C@H](Cc1ccccc1)NC(=O)[C@@H](Cc1cccc2ccccc12)NC(=O)[C@@H](N)CCCCN)C(N)=O				Activity (Rattus norvegicus [4]): Toxic; Activity (Rattus norvegicus [5]): Toxic
CC(C)C[C@H](NC(=O)[C@H](CC(C)C)NC(=O)[C@@H](Cc1ccc(-c2ccccc2)cc1)NC(=O)[C@H](Cc1ccccc1)NC(=O)[C@@H](Cc1c[nH]c2ccccc12)NC(=O)[C@@H](N)CCCCN)C(N)=O	> 1000 nM	≥ 1000 nM	> 700	
CC(C)C[C@H](NC(=O)[C@H](CC(C)C)NC(=O)[C@@H](Cc1ccc(C(=O)c2ccccc2)cc1)NC(=O)[C@H](Cc1ccccc1)NC(=O)[C@@H](Cc1c[nH]c2ccccc12)NC(=O)[C@@H](N)CCCCN)C(N)=O	> 1000 nM	≥ 1000 nM	> 700	

More lines, main results first:

EC50 [1]	IC50 [2]	Ratio EC50 [3]	Compound	further results
> 1000 nM			CC(C)C[C@H](NC(=O)[C@H](CC(C)C)NC(=O)[C@@H](Cc1c[nH]c2ccccc12)NC(=O)[C@@H](NC(=O)[C@@H](Cc1cccc2ccccc12)NC(=O)[C@@H](N)CCCCN)c1ccccc1)C(N)=O (H-K[d1Nal][Phg][dW]LL-NH2)	
		12.8	CC(C)C[C@H](NC(=O)[C@H](CC(C)C)NC(=O)[C@@H](Cc1cccc2ccccc12)NC(=O)[C@H](Cc1ccccc1)NC(=O)[C@@H](Cc1c[nH]c2ccccc12)NC(=O)[C@@H](N)CCCCN)C(N)=O	Emax [6]: 54%; Ki [2]: 247 nM
		9	CC(C)C[C@H](NC(=O)[C@H](CC(C)C)NC(=O)[C@@H](Cc1ccc2ccccc2c1)NC(=O)[C@H](Cc1ccccc1)NC(=O)[C@@H](Cc1c[nH]c2ccccc12)NC(=O)[C@@H](N)CCCCN)C(N)=O	Emax [6]: 156%; EC50 [7]: 6.7 nM; EC50 [8]: 7.2 nM; EC50 [9]: 13.4 nM; Ki [2]: 234 nM
> 1000 nM			CC(C)C[C@H](NC(=O)[C@H](CC(C)C)NC(=O)[C@@H](Cc1cccc2ccccc12)NC(=O)[C@H](Cc1ccccc1)NC(=O)[C@@H](Cc1cccc2ccccc12)NC(=O)[C@@H](N)CCCCN)C(N)=O	
